Data published in ChEMBL document CHEMBL1123760, “Synthesis and oral antifungal activity of novel azolylpropanolones and related compounds” (1987).
In brackets after ≈: the same amount, converted by molar mass.

Experiments:
Assay type in all cases: functional
[1] = system: Candida albicans; test: Minimum effective concentration for inhibition of pseudomycelium formation in Candida albicans; settings: for minimal effective concentration: Candida albicans, read-out: MEC
Procedure, shortened: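 C. albicans KE-2 (clinical isolate) at a final 1 × 10^6 yeast cells/mL in EMEM with 20% calf serum; compounds diluted by the same microtiter system as for MICs. After incubation, wells were Giemsa-stained (5% in phosphate buffer) and read by microscope. MEC is the lowest concentration preventing typical pseudomycelium formation.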

[2] = system: Trichophyton benhamiae; test: In vitro antifungal activity against Trichophyton asteroides
Procedure, shortened: (§1)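 Broth microdilution MIC in Sabouraud's glucose broth; final inocula 1 × 10^5 cells/mL (yeast) or 1 × 10^5 conidia/mL (mold and dermatophyte).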

[3] = system: Aspergillus fumigatus; test: In vitro antifungal activity against Aspergillus fumigatus; procedure, shortened: as §1
[4] = system: Candida albicans; test: In vitro antifungal activity against Candida albicans; procedure, shortened: as §1
[5] = Trichophyton benhamiae, read-out: MIC
[6] = Aspergillus fumigatus, read-out: MIC
[7] = Candida albicans, read-out: MIC

MIC [2, 5]	MIC [3, 6]	MIC [4, 7]	MIC [2]	MIC [3]	MIC [4]	Structure (SMILES)	MEC [1]	minimal effective concentration [1]
0.1 µg/mL (≈ 0.242 µM)	25 µg/mL (≈ 60.6 µM)	> 100 µg/mL				CC(O)(c1ccc(Cl)cc1)C(O)(Cn1cncn1)c1ccc(Cl)cc1Cl (stereo in doubt; 175)	0.31 µg/mL	
1.6 µg/mL (≈ 5.09 µM)	> 100 µg/mL	> 100 µg/mL				CCC(O)(Cn1cncn1)C(=O)c1ccc(Cl)cc1Cl (configuration not stated)		20 µg/mL
3.1 µg/mL (≈ 7.31 µM)	> 100 µg/mL	100 µg/mL (≈ 236 µM)				Fc1ccc([C@H]2OC(=S)O[C@]2(Cn2cncn2)c2ccc(Cl)cc2Cl)cc1		10 µg/mL
	> 100 µg/mL	50 µg/mL (≈ 137 µM)	12.5 µg/mL (≈ 34.3 µM)			OC(c1ccc(Cl)cc1)C(O)(Cn1cncn1)c1ccc(Cl)cc1 (stereo in doubt; 89)	20 µg/mL	
0.8 µg/mL (≈ 2.12 µM)	> 100 µg/mL	> 100 µg/mL				CC(O)(c1ccc(Cl)cc1)C(O)(Cn1ccnc1)c1ccc(Cl)cc1 (configuration not stated)		1.25 µg/mL
0.1 µg/mL (≈ 0.262 µM)	> 100 µg/mL	> 100 µg/mL				OC(c1ccc(Cl)cc1Cl)C(O)(Cn1cncn1)c1ccc(F)cc1 (configuration not stated)		0.31 µg/mL
0.2 µg/mL (≈ 0.491 µM)	50 µg/mL (≈ 123 µM)	100 µg/mL (≈ 246 µM)				O=C1O[C@H](c2ccc(F)cc2)[C@@](Cn2ccnc2)(c2ccc(Cl)cc2Cl)O1		0.16 µg/mL
0.8 µg/mL (≈ 2.6 µM)	> 100 µg/mL	> 100 µg/mL				CC(C)CC(O)(Cn1cncn1)C(=O)c1ccc(Cl)cc1 (configuration not stated)		0.31 µg/mL
0.4 µg/mL (≈ 1.3 µM)	100 µg/mL (≈ 325 µM)	> 100 µg/mL				CC(C)[C@H]1OCO[C@@]1(Cn1cncn1)c1ccc(Cl)cc1		0.04 µg/mL
12.5 µg/mL (≈ 35.4 µM)	> 100 µg/mL	> 100 µg/mL				COc1ccc(C(=O)C(O)(Cn2cncn2)c2ccc(OC)cc2)cc1 (configuration not stated)		> 20 µg/mL
	> 100 µg/mL	> 100 µg/mL	25 µg/mL (≈ 61.4 µM)			OC(Cn1cncn1)(c1ccc(F)cc1)C(O)(c1ccccc1)c1ccc(F)cc1 (stereo in doubt; 165)		> 20 µg/mL
6.3 µg/mL (≈ 15.5 µM)	> 100 µg/mL	> 100 µg/mL				CC(C)C(O)(Cn1cncn1)C(O)(c1ccc(Cl)cc1)c1ccc(Cl)cc1 (configuration not stated)		> 20 µg/mL
	> 100 µg/mL	> 100 µg/mL	0.8 µg/mL (≈ 2.7 µM)			CC(C)C(O)C(O)(Cn1cncn1)c1ccc(Cl)cc1 (stereo in doubt; 100)	0.16 µg/mL	
			0.1 µg/mL (≈ 0.264 µM)	50 µg/mL (≈ 132 µM)	100 µg/mL (≈ 264 µM)	CC(O)(c1ccc(Cl)cc1)C(O)(Cn1cncn1)c1ccc(Cl)cc1 (stereo in doubt; 193)	0.36 µg/mL	
50 µg/mL (≈ 138 µM)	> 100 µg/mL	> 100 µg/mL				OC(c1ccc(Cl)cc1)C(O)(Cn1ccnc1)c1ccc(Cl)cc1 (configuration not stated)		> 20 µg/mL
6.3 µg/mL (≈ 16.1 µM)	> 100 µg/mL	100 µg/mL (≈ 256 µM)				O=C1O[C@H](c2cccc(Cl)c2)[C@@](Cn2cncn2)(c2cccc(Cl)c2)O1		> 20 µg/mL
0.2 µg/mL (≈ 0.556 µM)	> 100 µg/mL	> 100 µg/mL				Fc1ccc([C@H]2OCO[C@]2(Cn2cncn2)c2ccc(Cl)cc2)cc1		0.63 µg/mL
0.4 µg/mL (≈ 1.17 µM)	> 100 µg/mL	> 100 µg/mL				CC(C)[C@H]1OS(=O)O[C@@]1(Cn1cncn1)c1ccc(Cl)cc1 (some centres not stated)		0.16 µg/mL
0.1 µg/mL (≈ 0.276 µM)	12.5 µg/mL (≈ 34.5 µM)	> 100 µg/mL				CC(O)(c1ccc(F)cc1)C(O)(Cn1cncn1)c1ccccc1Cl (stereo in doubt; 182)		2.5 µg/mL
0.4 µg/mL (≈ 1.17 µM)	> 100 µg/mL	> 100 µg/mL				CC(C)[C@H]1OS(=O)O[C@]1(Cn1cncn1)c1ccc(Cl)cc1 (some centres not stated)		0.16 µg/mL
6.3 µg/mL (≈ 22.9 µM)	> 100 µg/mL	> 100 µg/mL				CC(C)C(C)(O)C(O)(Cn1cncn1)c1ccccc1 (configuration not stated)		10 µg/mL
> 100 µg/mL	> 100 µg/mL	> 100 µg/mL				O=C(c1ccc(F)cc1)C(O)(Cn1cnnc1)c1ccccc1Cl (configuration not stated)		> 20 µg/mL
25 µg/mL (≈ 70.3 µM)	> 100 µg/mL	> 100 µg/mL				COc1ccc(C(O)C(O)(Cn2cncn2)c2ccc(OC)cc2)cc1 (configuration not stated)		> 20 µg/mL
0.4 µg/mL (≈ 0.99 µM)	50 µg/mL (≈ 124 µM)	> 100 µg/mL				CCCCC(O)(c1ccc(F)cc1)C(O)(Cn1cncn1)c1ccccc1Cl (stereo in doubt; 189)	20 µg/mL	
3.1 µg/mL (≈ 8.51 µM)	> 100 µg/mL	> 100 µg/mL				OC(c1cccc(Cl)c1)C(O)(Cn1cncn1)c1cccc(Cl)c1 (configuration not stated)		> 20 µg/mL
50 µg/mL (≈ 141 µM)	> 100 µg/mL	> 100 µg/mL				COc1ccc(C(=O)C(O)(Cn2cnnc2)c2ccc(OC)cc2)cc1 (configuration not stated)		2.5 µg/mL
> 100 µg/mL	> 100 µg/mL	> 100 µg/mL				O=C(c1ccc(Cl)cc1Cl)C(O)(Cn1cnnc1)c1ccc(Cl)cc1 (configuration not stated)		> 20 µg/mL

MIC [2, 5]	MIC [3, 6]	MIC [4, 7]	MIC [2]	MIC [3]	MIC [4]	Structure (SMILES)	MEC [1]	minimal effective concentration [1]
0.1 µg/mL (≈ 0.264 µM)	> 100 µg/mL	> 100 µg/mL				O=C(c1ccc(F)cc1)C(O)(Cn1ccnc1)c1ccc(Cl)cc1Cl (configuration not stated)		1.25 µg/mL
1.6 µg/mL (≈ 5.16 µM)	50 µg/mL (≈ 161 µM)	> 100 µg/mL				CC(C)C(O)(Cn1cncn1)C(C)(O)c1ccc(Cl)cc1 (configuration not stated)		5 µg/mL
3.1 µg/mL (≈ 8.38 µM)	> 100 µg/mL	> 100 µg/mL				Cc1ccc([C@H]2OC(=O)O[C@]2(Cn2cncn2)c2ccccc2Cl)cc1		0.63 µg/mL
3.1 µg/mL (≈ 8.87 µM)	> 100 µg/mL	> 100 µg/mL				Cc1ccc([C@H]2OC(=O)O[C@]2(Cn2cncn2)c2ccc(C)cc2)cc1		1.25 µg/mL
50 µg/mL (≈ 102 µM)	> 100 µg/mL	> 100 µg/mL				OC(Cc1ccc(Cl)cc1)(c1ccccc1)C(O)(Cn1cncn1)c1ccc(Cl)cc1Cl (configuration not stated)		20 µg/mL
0.2 µg/mL (≈ 0.621 µM)	> 100 µg/mL	100 µg/mL (≈ 311 µM)				CCCCCC(O)(Cn1cncn1)C(=O)c1ccc(Cl)cc1 (configuration not stated)		0.63 µg/mL
> 100 µg/mL	> 100 µg/mL	> 100 µg/mL				O=C(c1ccccn1)C(O)(Cn1cncn1)c1ccccn1 (configuration not stated)		> 20 µg/mL
0.1 µg/mL (≈ 0.277 µM)	> 100 µg/mL	> 100 µg/mL				O=C(c1ccc(Cl)cc1)C(O)(Cn1ccnc1)c1ccc(Cl)cc1 (configuration not stated)		20 µg/mL
0.1 µg/mL (≈ 0.252 µM)	25 µg/mL (≈ 63.1 µM)	> 100 µg/mL				CC(O)(c1ccc(F)cc1)C(O)(Cn1cncn1)c1ccc(Cl)cc1Cl (stereo in doubt; 173)		0.31 µg/mL
> 100 µg/mL	> 100 µg/mL	> 100 µg/mL				O=C(c1ccc(F)cc1)C(O)(Cn1cnnc1)c1ccc(F)cc1 (configuration not stated)		> 20 µg/mL
1.6 µg/mL (≈ 4.95 µM)	> 100 µg/mL	> 100 µg/mL				Cc1ccc(C(O)C(O)(Cn2cncn2)c2ccc(C)cc2)cc1 (configuration not stated)		2.5 µg/mL
	> 100 µg/mL	> 100 µg/mL	0.8 µg/mL (≈ 2.3 µM)			OC(c1ccc(F)cc1)C(O)(Cn1cncn1)c1ccc(Cl)cc1 (stereo in doubt; 103)	0.31 µg/mL	
0.1 µg/mL (≈ 0.257 µM)	20 µg/mL (≈ 51.4 µM)	100 µg/mL (≈ 257 µM)				O=C1O[C@H](c2ccccc2)[C@@](Cn2ccnc2)(c2ccc(Cl)cc2Cl)O1		0.16 µg/mL
0.8 µg/mL (≈ 2.4 µM)	> 100 µg/mL	> 100 µg/mL				O=C(c1cccs1)C(O)(Cn1ccnc1)c1ccc(Cl)cc1 (configuration not stated)		5 µg/mL
50 µg/mL (≈ 138 µM)	> 100 µg/mL	> 100 µg/mL				O=C(c1ccc(Cl)cc1)C(O)(Cn1cnnc1)c1ccc(Cl)cc1 (configuration not stated)		> 20 µg/mL
6.3 µg/mL (≈ 25.5 µM)	> 100 µg/mL	> 100 µg/mL				CC(C)(O)C(O)(Cn1cncn1)c1ccccc1 (configuration not stated)		> 20 µg/mL
1.6 µg/mL (≈ 4.25 µM)	> 100 µg/mL	> 100 µg/mL				O=C(c1ccc(Cl)cc1Cl)C(O)(Cc1ccccc1)Cn1cncn1 (configuration not stated)		5 µg/mL
1.6 µg/mL (≈ 4.83 µM)	> 100 µg/mL	> 100 µg/mL				OC(c1ccc(F)cc1)C(O)(Cn1cncn1)c1ccc(F)cc1 (configuration not stated)		10 µg/mL
0.8 µg/mL (≈ 2.05 µM)	> 100 µg/mL	50 µg/mL (≈ 128 µM)				O=C1O[C@H](c2ccc(Cl)cc2)[C@@](Cn2cncn2)(c2ccc(Cl)cc2)O1		1.25 µg/mL
1.6 µg/mL (≈ 4.88 µM)	> 100 µg/mL	> 100 µg/mL				O=C(c1ccccc1)C(O)(Cn1cncn1)c1ccccc1Cl (configuration not stated)		2.5 µg/mL
12.5 µg/mL (≈ 35.4 µM)	> 100 µg/mL	> 100 µg/mL				COc1ccccc1C(=O)C(O)(Cn1cncn1)c1ccccc1OC (configuration not stated)		> 20 µg/mL
1.56 µg/mL (≈ 4.85 µM)	> 100 µg/mL	> 100 µg/mL				Cc1ccc(C(=O)C(O)(Cn2cncn2)c2ccc(C)cc2)cc1 (configuration not stated)		20 µg/mL
1.6 µg/mL (≈ 4.97 µM)	> 100 µg/mL	> 100 µg/mL				CCC[C@H]1OC(=O)O[C@]1(Cn1cncn1)c1ccc(Cl)cc1		0.31 µg/mL
0.1 µg/mL (≈ 0.251 µM)	> 100 µg/mL	100 µg/mL (≈ 251 µM)				OC(c1ccc(Cl)cc1Cl)C(O)(Cn1cncn1)c1ccc(Cl)cc1 (configuration not stated)		0.31 µg/mL
0.1 µg/mL (≈ 0.29 µM)	50 µg/mL (≈ 145 µM)	> 100 µg/mL				CC(C)C(C)(O)C(O)(Cn1cncn1)c1ccc(Cl)cc1Cl (stereo in doubt; 169)		0.08 µg/mL
0.1 µg/mL (≈ 0.244 µM)	> 100 µg/mL	> 100 µg/mL				O=S1O[C@H](c2ccccc2)[C@](Cn2cncn2)(c2ccc(Cl)cc2Cl)O1 (some centres not stated)		0.08 µg/mL
